Data: ChEMBL document CHEMBL3421581, “A solid-phase combinatorial approach for indoloquinolizidine-peptides with high affinity at D(1) and D(2) dopamine receptors” (Eur J Med Chem, 2015)
Activity calls are given as the source filed them. The rule behind the calls is not given here.

Assays:
[1] = molecular target: D(2) dopamine receptor (Homo sapiens) (UniProt P14416); assay: Displacement of [3H]-YM09151-2 from dopamine D2 receptor (unknown origin) expressed in sheep striatum membranes assessed as low affinity constant measured per mg of protein after 2 hrs by scintillation counting analysis; type: cell membranes; conditions: Membrane
Outline: (§1)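 Sheep striatal membranes (0.2–0.5 mg protein/mL), 2 h at 25 °C in 50 mM Tris-HCl pH 7.4 with 10 mM MgCl2. Radioligand was [3H]-SCH 23390 for D1R (nonspecific: 50 μM SCH 23390) or [3H]-YM 09151-2 for D2R (nonspecific: 50 μM raclopride). Competitor tested at 9 concentrations, 1 nM–50 μM, in triplicate. Total binding fitted by nonlinear regression to a two-site model. Means ± SD of three experiments.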

[2] = molecular target: D(2) dopamine receptor (Homo sapiens) (UniProt P14416); assay: Displacement of [3H]-YM09151-2 from dopamine D2 receptor (unknown origin) expressed in sheep striatum membranes assessed as high affinity constant measured per mg of protein after 2 hrs by scintillation counting analysis; type: cell membranes; conditions: Membrane; outline: as §1
[3] = molecular target: D(2) dopamine receptor (Homo sapiens) (UniProt P14416); assay: Antagonist activity at dopamine D2 receptor (unknown origin) transfected in CHO cells assessed as inhibition of YM09151-2 -induced downregulation of phosphorylated ERK1/2 level at 10 uM after 5 mins by Western blot analysis; type: cell-based
Outline: (§2)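 D2R cDNA transiently transfected into CHO cells by Lipofectamine, used 48 h later. Cells were kept serum-free for 16 h, optionally pretreated 5 min with 1 μM YM 09151-2, then exposed to ligands for 5 min (combined condition used 10 μM test ligand). Lysed in ice-cold buffer, phospho-ERK1/2 read by infrared scanning. Means ± SEM, 3 experiments in duplicate, unpaired t-test vs basal.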

[4] = molecular target: D(2) dopamine receptor (Homo sapiens) (UniProt P14416); assay: Allosteric modulating activity at dopamine D2 receptor (unknown origin) expressed in sheep striatum membranes assessed as change in D2R antagonist [3H]-YM09151-2 Koff at 3 uM preincubated for 2 hrs followed by [3H]-YM09151-2 addition by rapid filtration and radioactivity counting; type: cell membranes; conditions: Membrane, in the assay text read “preincubated for 1 hr” for “preincubated for 2 hrs”
Outline: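 Sheep striatal membranes (0.2 mg protein/mL) preincubated 1 h at 25 °C ± 3 μM test ligand in 50 mM Tris-HCl pH 7.4 with 10 mM MgCl2, then 1 nM [3H]-YM 09151-2 added. After 2 h, dissociation started with 10 μM unlabeled YM 09151-2. Total binding measured at intervals by GF/C filtration and scintillation counting. Nonspecific binding taken after 90 min with 10 μM YM 09151-2.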

[5] = molecular target: D(2) dopamine receptor (Homo sapiens) (UniProt P14416); assay: Agonist activity at dopamine D2 receptor (unknown origin) transfected in CHO cells assessed as increase in ERK1/2 phosphorylation after 5 mins by Western blot analysis; type: cell-based; outline: as §2

Chain of D(2) dopamine receptor (Homo sapiens) (P14416 whole entry): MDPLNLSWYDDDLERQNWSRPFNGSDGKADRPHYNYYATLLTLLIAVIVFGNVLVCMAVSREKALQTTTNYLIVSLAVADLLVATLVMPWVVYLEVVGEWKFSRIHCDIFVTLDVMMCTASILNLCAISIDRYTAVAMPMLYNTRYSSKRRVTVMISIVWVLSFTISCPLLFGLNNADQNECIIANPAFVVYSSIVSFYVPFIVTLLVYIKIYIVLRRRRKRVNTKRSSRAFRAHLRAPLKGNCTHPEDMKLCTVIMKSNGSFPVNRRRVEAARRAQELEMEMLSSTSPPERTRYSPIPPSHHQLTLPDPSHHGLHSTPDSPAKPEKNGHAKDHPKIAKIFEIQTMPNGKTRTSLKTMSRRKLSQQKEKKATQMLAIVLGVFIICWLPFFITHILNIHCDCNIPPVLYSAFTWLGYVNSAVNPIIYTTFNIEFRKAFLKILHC

Row | Activity [1] [pmol] | Activity [2] [pmol] | inhibition [3] | Activity [4] | Activity [5] | Structure (SMILES)
1 | 0.12 | 0.06 | – | – | – | NCCCC[C@H](NC(=O)[C@H](Cc1ccc(F)c(F)c1)NC(=O)[C@H]1CCCN1C(=O)CCCCCNC(=O)[C@@H]1CC[C@H]2c3[nH]c4ccccc4c3CCN2C1)C(N)=O
2 | 0.12 | 0.04 | inactive | inactive | Dose-dependent effect | NCCCC[C@H](NC(=O)[C@H](Cc1ccc(F)c(F)c1)NC(=O)[C@H]1CCCN1C(=O)CCCCCNC(=O)[C@H]1CC[C@@H]2c3[nH]c4ccccc4c3CCN2C1)C(N)=O
